Tests used:
Conditions in all cases: stereoisomer not certain
[1] = target: OR51F1 (Homo sapiens) (UniProt A6NGY5)
Summary of the method: (§1)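 Whether a receptor–molecule pair is responsive (active) rests on the original authors' judgment that its measured signal was statistically different from baseline. Pairs without that judgment are non-responsive (inactive). Sources used varied assay methods, commonly transient luciferase assays in mammalian cell lines.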

[2] = target: OR51F2 (Homo sapiens) (UniProt Q8NH61)
Summary of the method: as §1

[3] = target: OR51G1 (Homo sapiens) (UniProt Q8NGK1)
Summary of the method: as §1

[4] = target: OR51G2 (Homo sapiens) (UniProt Q8NGK0)
Summary of the method: as §1

[5] = target: OR51H1 (Homo sapiens) (UniProt Q8NH63)
Summary of the method: as §1

[6] = target: OR51I1 (Homo sapiens) (UniProt Q9H343)
Summary of the method: as §1

[7] = target: OR51I2 (Homo sapiens) (UniProt Q9H344)
Summary of the method: as §1

[8] = target: OR51J1 (Homo sapiens) (UniProt Q9H342)
Summary of the method: as §1

[9] = target: T1, OR51L1 (Homo sapiens) (UniProt Q8NGJ5)
T1 sequence (whole entry): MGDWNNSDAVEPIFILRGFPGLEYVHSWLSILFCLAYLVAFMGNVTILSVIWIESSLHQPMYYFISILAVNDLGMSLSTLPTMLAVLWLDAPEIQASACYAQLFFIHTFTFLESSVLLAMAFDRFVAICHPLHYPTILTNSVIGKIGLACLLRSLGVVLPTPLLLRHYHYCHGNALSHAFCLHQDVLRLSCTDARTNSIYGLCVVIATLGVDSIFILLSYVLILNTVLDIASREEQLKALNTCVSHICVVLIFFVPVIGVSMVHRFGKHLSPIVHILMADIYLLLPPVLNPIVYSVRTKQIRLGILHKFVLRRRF
Summary of the method: as §1

[10] = target: OR51M1 (Homo sapiens) (UniProt Q9H341)
Summary of the method: as §1

Measured: odorant receptor agonist call;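 further: active if original authors judged signal statistically different from baseline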

Chain of OR51I2 (Homo sapiens) (Q9H344 whole entry): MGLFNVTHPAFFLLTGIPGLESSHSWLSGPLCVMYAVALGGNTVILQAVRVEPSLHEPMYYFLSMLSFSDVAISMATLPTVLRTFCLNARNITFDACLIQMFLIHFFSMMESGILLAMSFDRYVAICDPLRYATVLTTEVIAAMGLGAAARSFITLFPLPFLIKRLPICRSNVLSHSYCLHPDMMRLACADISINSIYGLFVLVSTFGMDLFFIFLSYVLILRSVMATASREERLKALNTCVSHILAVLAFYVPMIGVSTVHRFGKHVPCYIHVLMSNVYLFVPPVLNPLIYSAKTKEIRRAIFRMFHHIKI
Chain of OR51J1 (Homo sapiens) (Q9H342 whole entry): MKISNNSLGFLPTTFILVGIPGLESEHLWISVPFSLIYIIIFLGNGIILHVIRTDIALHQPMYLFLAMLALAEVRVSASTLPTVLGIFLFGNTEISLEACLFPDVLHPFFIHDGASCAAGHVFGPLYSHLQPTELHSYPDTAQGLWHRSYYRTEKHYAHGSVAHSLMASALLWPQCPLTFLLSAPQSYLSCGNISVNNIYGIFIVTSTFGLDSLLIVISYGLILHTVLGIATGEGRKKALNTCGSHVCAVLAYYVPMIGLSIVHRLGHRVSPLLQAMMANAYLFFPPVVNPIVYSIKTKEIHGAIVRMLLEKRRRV
Chain of OR51G1 (Homo sapiens) (Q8NGK1 whole entry): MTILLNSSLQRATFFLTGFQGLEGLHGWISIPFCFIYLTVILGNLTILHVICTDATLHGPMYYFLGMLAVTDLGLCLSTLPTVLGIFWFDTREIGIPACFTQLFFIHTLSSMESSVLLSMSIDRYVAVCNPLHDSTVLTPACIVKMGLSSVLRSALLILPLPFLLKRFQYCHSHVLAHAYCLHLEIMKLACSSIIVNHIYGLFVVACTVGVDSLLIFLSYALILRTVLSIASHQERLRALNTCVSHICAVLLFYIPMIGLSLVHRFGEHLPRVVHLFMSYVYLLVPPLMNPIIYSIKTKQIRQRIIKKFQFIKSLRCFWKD
Chain of OR51G2 (Homo sapiens) (Q8NGK0 whole entry): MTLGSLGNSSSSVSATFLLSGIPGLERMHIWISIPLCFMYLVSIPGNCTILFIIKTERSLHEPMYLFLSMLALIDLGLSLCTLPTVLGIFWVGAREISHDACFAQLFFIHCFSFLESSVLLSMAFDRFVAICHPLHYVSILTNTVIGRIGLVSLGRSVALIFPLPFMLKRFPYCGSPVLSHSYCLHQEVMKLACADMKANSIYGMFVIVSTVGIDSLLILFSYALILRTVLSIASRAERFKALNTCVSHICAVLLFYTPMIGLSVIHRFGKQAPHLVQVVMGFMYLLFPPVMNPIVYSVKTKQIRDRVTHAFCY
Chain of OR51I1 (Homo sapiens) (Q9H343 whole entry): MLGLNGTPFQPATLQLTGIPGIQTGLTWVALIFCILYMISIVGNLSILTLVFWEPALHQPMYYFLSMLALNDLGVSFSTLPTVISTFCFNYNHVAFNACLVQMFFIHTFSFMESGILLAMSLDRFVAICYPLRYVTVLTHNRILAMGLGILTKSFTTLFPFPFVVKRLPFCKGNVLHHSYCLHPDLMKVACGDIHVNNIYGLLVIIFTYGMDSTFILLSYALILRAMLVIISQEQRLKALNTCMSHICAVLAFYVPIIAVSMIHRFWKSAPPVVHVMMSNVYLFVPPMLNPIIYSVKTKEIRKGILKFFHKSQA
Chain of OR51F2 (Homo sapiens) (Q8NH61 whole entry): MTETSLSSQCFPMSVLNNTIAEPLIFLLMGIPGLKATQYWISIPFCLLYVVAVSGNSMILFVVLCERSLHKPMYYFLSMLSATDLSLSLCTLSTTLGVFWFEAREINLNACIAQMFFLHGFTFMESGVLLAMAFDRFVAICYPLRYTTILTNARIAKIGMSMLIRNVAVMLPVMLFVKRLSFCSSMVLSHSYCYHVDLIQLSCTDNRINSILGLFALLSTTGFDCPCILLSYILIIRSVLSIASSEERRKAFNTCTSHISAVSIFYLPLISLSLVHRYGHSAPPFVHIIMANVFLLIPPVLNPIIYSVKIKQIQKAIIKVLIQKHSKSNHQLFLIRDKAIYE
Chain of OR51M1 (Homo sapiens) (Q9H341 whole entry): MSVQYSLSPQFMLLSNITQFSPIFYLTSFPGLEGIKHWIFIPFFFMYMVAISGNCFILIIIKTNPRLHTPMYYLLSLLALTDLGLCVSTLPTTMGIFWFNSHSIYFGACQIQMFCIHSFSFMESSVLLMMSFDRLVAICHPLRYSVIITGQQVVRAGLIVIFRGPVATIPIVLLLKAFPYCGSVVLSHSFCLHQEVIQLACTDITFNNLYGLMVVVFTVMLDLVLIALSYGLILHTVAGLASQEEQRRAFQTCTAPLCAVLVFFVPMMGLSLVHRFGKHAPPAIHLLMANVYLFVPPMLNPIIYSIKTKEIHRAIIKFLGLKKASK
Chain of OR51H1 (Homo sapiens) (Q8NH63 whole entry): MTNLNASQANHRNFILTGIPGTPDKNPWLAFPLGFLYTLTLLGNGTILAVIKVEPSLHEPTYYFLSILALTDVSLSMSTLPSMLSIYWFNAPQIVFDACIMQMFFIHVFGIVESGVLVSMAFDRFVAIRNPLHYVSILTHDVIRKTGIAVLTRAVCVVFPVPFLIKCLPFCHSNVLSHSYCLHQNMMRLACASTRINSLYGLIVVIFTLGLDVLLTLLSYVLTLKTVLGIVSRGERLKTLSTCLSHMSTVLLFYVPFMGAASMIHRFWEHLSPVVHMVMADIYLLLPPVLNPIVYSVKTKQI
Chain of OR51F1 (Homo sapiens) (A6NGY5 whole entry): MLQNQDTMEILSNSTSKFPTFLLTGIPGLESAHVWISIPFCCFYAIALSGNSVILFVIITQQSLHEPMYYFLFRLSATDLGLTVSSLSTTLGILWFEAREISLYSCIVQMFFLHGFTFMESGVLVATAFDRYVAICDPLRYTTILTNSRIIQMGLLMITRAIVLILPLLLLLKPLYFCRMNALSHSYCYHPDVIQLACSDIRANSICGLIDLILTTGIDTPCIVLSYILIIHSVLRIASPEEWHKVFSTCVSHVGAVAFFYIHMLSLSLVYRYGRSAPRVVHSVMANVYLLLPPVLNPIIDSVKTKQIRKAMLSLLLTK

Cc1c([N+](=O)[O-])c(C)c([N+](=O)[O-])c(C(C)(C)C)c1[N+](=O)[O-]
inactive: all assays above

C=CCOC(=O)Cc1ccccc1
active: [9]
not listed: [1] | [5]
inactive: all other assays above

CCC1CCC(=O)O1 (stereo unspecified)
inactive: [9]

O=c1cc(O)c2ccccc2o1
inactive: [9]

C=CCc1ccccc1
inactive: [9]
